Published values of several laboratories.
Compare with care: the assays were run in different laboratories.
Target: Dual specificity protein kinase TTK (TTK, Homo sapiens, UniProt P33981)
Residues used in one study (P33981 1-857): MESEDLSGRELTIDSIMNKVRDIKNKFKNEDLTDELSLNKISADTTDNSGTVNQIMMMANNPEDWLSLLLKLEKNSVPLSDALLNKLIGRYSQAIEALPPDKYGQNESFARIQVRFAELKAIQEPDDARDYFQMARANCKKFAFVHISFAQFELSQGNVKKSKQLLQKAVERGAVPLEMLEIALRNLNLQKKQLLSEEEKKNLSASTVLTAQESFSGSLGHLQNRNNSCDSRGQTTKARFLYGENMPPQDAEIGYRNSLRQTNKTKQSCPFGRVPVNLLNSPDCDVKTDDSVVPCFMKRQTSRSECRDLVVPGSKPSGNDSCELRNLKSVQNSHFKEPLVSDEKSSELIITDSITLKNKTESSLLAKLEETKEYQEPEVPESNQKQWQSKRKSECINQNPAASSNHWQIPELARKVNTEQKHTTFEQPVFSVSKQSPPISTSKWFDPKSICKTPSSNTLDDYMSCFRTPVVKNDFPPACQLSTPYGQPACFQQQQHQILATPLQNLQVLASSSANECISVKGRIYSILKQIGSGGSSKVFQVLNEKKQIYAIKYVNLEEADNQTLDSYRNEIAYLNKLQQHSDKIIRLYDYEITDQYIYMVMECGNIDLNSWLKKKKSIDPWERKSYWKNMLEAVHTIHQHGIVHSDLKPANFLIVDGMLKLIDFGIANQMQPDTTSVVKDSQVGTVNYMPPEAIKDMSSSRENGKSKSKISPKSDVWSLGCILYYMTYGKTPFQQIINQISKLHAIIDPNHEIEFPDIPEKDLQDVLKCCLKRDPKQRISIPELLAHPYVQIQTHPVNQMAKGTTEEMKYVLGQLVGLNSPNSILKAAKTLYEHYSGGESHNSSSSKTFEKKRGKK

SMILES	observed	action	method	concentration	quantity	result
C#Cc1cccc(Nc2ncnc3cc(OCCOC)c(OCCOC)cc23)c1	cell-free assay			0.5 µM	remaining signal	91.8%
CCN1CCC2(CC1)NC(=O)c1c(c3ccc(Cl)c(Cl)c3n1C)C2C#N (racemic)	thermal stability		DSF	10 µM	ΔTm	0.6 °C
Cn1c(=O)n(-c2ccc(C(C)(C)C#N)cc2)c2c3cc(-c4cnc5ccccc5c4)ccc3ncc21	enzyme activity	inhibitor		10 µM	remaining activity	91%
FC(F)(F)Oc1cccc(-c2cnc3ccc(-c4ccncc4)nn23)c1	enzyme activity	inhibitor	radiometric	1 µM	activity vs control	70%
CCCOc1ccc([C@H]2[C@H](C(=O)O)[C@@H](c3ccc4c(c3)OCO4)CN2CC(=O)Nc2c(CC)cccc2CC)cc1	cell-free assay		competition with immobilised ligand	1 µM	remaining binding	94%
N#CC1c2c([nH]c3c(Cl)c(Cl)ccc23)C(=O)NC12CCCCC2 (racemic)	thermal stability		DSF	10 µM	ΔTm	0.9 °C
CCS(=O)(=O)c1cc2cc(C[C@](O)(CC(C)(C)c3ccc(F)cc3C(N)=O)C(F)(F)F)[nH]c2cn1	cell-free assay		competition with immobilised ligand	1 µM	remaining binding	99%
Oc1cccc(-c2nc(N3CCOCC3)c3oc4ncccc4c3n2)c1	cell-free assay			0.5 µM	remaining signal	93.3%
Nc1ncnc2occ(-c3ccc(NC(=O)Nc4cc(C(F)(F)F)ccc4F)cc3)c12	cell-free assay			20 µM	remaining signal	4.5%
Cc1nccc(COC(=O)N2C[C@@H]3[C@@H](CNC(=O)c4ccc5[nH]nnc5c4)[C@@H]3C2)n1	cell-free assay		competition with immobilised ligand	1 µM	remaining binding	89%
Cn1c2c(c3ccc(Cl)c(Cl)c31)C(C#N)C(C)(C)NC2=O (stereo not shown)	thermal stability		DSF	10 µM	ΔTm	1.2 °C
O=C(N1CCS(=O)(=O)CC1)N1C[C@H](c2ccc(OC(F)(F)F)cc2)C[C@H](c2nc(C3CC3)no2)C1	cell-free assay		competition with immobilised ligand	1 µM	remaining binding	82%
FC(F)c1nc2ccccc2n1-c1nc(N2CCOCC2)nc(N2CCOCC2)n1	enzyme activity	inhibitor		10 µM	remaining activity	88%
Cc1noc([C@H]2C[C@@H](c3ccc(C(F)(F)F)cc3)CN(C(=O)N3CCS(=O)(=O)C3)C2)n1	cell-free assay		competition with immobilised ligand	1 µM	remaining binding	100%
CC(C)(O)[C@H]1CC[C@H](Nc2ccc3ncc(-c4cccc(C(F)(F)F)c4)n3n2)CC1	enzyme activity	inhibitor		1 µM	remaining activity	79.8%
COc1cc(Nc2cnc(C#N)c(O[C@H](C)CN(C)C)n2)ncc1-c1cnn(C)c1	enzyme activity	inhibitor	radiometric	1 µM	remaining activity	81%
Cc1c[nH]c2nccc(Oc3c(F)cc(Nc4cc(Cl)nc(N)n4)cc3F)c12	cell-free assay		competition with immobilised ligand	0.1 µM	remaining binding	96%
Nc1nc(Nc2ccc(S(N)(=O)=O)cc2)nn1C(=O)c1c(F)cccc1F	cell-free assay			0.5 µM	remaining signal	77.5%
Cc1ccc(C(=O)NCc2ccsc2)cc1C#Cc1cn(C(C)C)c2ncnc(N)c12	enzyme activity	inhibitor		1 µM	activity vs control	93%
CC(C)(C)c1nc2c(s1)c1nc(N)ncc1c1ccc(NS(=O)(=O)c3c(F)cccc3F)c(F)c12	enzyme activity	inhibitor	radiometric	1 µM	remaining activity	90%
CCN(CC)CCNC(=O)c1c(C)[nH]c(/C=C2\C(=O)Nc3ccc(F)cc32)c1C	cell-free assay			0.5 µM	remaining signal	68%
COc1cc(Cl)c(C(=O)N[C@@H](CN[C@H]2CC[C@@H](N)CC2)Cc2ccc(C#N)cc2)cc1-c1ccc(CN[C@H](C)c2ccc(C)cc2)o1	enzyme activity	inhibitor		1 µM	remaining activity	95%
